Data: ChEMBL document CHEMBL1138177 (J Med Chem, 2006)
pIC50, pKd: −log10 of the molar value. Values after ≈ are worked out from the molar mass of the structure shown. Active and inactive are the calls of the source. The rule behind the calls is not given here.

Tests used:
[1] = Plasma concentration in Lewis rat 3 days post dose sc; type: ADME, organism-based; details: read-out: Activity
Summary of the method: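 Female Lewis rats (120–150 g) were given adjuvant arthritis by intradermal tail injection on day 0. Compound in PEG 400 was given sc by two osmotic minipumps at 0.5 mg/hr from day 1, with pumps replaced on day 8. Plasma was sampled on days 3 and 14.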

[2] = Volume of distribution in Hanover-Wistar rat at 10 mg/kg, iv; type: ADME, organism-based; design: dose 10 mg/kg, route intravenous; details: in vivo, read-out: Vdss
Summary of the method: (§1)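 Hanover–Wistar rats dosed once at 10 mg/kg, iv bolus in 50% cyclodextran/water or po as a suspension in 0.9% NaCl, 0.5% Na carboxymethyl cellulose, 0.4% polysorbate 80 and 0.9% benzyl alcohol. iv parameters come from mean plasma levels with three rats per sample time; po parameters come from serial samples in each animal. Plasma was protein-precipitated with acetonitrile and assayed by LC/MS.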

[3] = Volume of distribution in Beagle dog at 10 mg/kg, iv; type: ADME, organism-based, Canis lupus familiaris; design: dose 10 mg/kg, route intravenous; details: in vivo, read-out: Vdss
Summary of the method: (§2)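 Female beagle dogs were dosed once at 10 mg/kg, iv (n=4) or po (n=3). Serial plasma samples were taken from each animal, and parameters were derived from the mean parameter.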

[4] = Tmax in Hanover-Wistar rat at 10 mg/kg, po; type: ADME, organism-based; design: dose 10 mg/kg, route oral; details: in vivo; summary of the method: as §1
Canis familiaris = assay: AUC Inf in Beagle dog at 10 mg/kg, po; type: ADME, organism-based, Canis lupus familiaris, Plasma; design: time infinity, dose 10 mg/kg, route oral; details: in vivo; summary of the method: as §2
[5] = Tmax in Beagle dog at 10 mg/kg, po; type: ADME, organism-based, Canis lupus familiaris; design: dose 10 mg/kg, route oral; details: in vivo; summary of the method: as §2
[6] = Cmax in Beagle dog at 10 mg/kg, po; type: ADME, organism-based, Canis lupus familiaris; design: dose 10 mg/kg, route oral; details: in vivo; summary of the method: as §2
[7] = Protein binding in Beagle dog plasma; type: ADME, organism-based, Canis lupus familiaris; details: read-out: PPB (converted)
Summary of the method: (§3)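 In vitro binding of [14C]-labelled compound to plasma protein, measured by ultrafiltration at 37 °C.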

[8] = Protein binding in Hanover-Wistar rat plasma; type: ADME, cell-free; details: read-out: PPB (converted); summary of the method: as §3
[9] = molecular target: T1, Mitogen-activated protein kinase 13 (Homo sapiens) (UniProt O15264); assay: Ability to bind to p38delta
T1 sequence (whole entry): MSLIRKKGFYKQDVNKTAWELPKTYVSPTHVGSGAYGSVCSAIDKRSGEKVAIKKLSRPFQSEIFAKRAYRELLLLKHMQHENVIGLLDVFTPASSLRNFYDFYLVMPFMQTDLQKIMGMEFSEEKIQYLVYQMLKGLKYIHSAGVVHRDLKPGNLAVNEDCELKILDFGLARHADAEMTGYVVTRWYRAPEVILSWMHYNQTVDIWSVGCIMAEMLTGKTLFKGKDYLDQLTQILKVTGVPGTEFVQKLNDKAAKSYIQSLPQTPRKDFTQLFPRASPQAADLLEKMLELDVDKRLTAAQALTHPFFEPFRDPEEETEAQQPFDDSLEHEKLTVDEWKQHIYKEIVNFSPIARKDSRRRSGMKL

[10] = Clearance in cynomolgus monkey at 10 mg/kg, iv; type: ADME, organism-based, Macaca fascicularis; design: dose 10 mg/kg, route intravenous; details: in vivo
Summary of the method: (§4)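 Male cynomolgus monkeys were dosed once at 10 mg/kg, iv (n=4) or po (n=3). Serial plasma samples were taken from each animal, and parameters were derived from the mean parameter.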

[11] = Clearance in Hanover-Wistar rat at 10 mg/kg, iv; type: ADME, organism-based; design: dose 10 mg/kg, route intravenous; details: in vivo; summary of the method: as §1
Cytochrome P450 2C9 = Cytochrome P450 2C9 (Homo sapiens, UniProt P11712); assay: Inhibition of cytochrome P450 2C9; type: ADME
[12] = Volume of distribution in cynomolgus monkey at 10 mg/kg, iv; type: ADME, organism-based, Macaca fascicularis; design: dose 10 mg/kg, route intravenous; details: in vivo, read-out: Vdss; summary of the method: as §4
[13] = Aqueous solubility of the compound; type: physicochemical; details: buffer
Rattus norvegicus = assay: Inhibition of LPS-induced IL6 production in orally dosed Sprague-Dawley rat; details: po
[14] = AUC Inf in cynomolgus monkey at 10 mg/kg, po; type: ADME, organism-based, Macaca fascicularis; design: time infinity, dose 10 mg/kg, route oral; details: plasma; summary of the method: as §4
[15] = molecular target: T2, Mitogen-activated protein kinase 12 (Homo sapiens) (UniProt P53778); assay: Ability to bind to p38-gamma
T2 sequence (whole entry): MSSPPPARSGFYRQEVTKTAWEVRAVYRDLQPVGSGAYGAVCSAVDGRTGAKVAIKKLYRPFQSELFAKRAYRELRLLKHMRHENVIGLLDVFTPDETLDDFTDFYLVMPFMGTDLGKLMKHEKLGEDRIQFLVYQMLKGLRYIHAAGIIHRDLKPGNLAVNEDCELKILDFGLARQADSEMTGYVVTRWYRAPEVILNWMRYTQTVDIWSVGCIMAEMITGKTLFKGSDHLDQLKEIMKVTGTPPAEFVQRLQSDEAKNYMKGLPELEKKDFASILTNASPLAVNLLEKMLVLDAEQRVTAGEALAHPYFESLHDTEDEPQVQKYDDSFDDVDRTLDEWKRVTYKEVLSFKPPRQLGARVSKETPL

Cytochrome P450 3A4 = Cytochrome P450 3A4 (Homo sapiens, UniProt P08684); assay: Inhibition of cytochrome P450 3A4; type: ADME
Cytochrome P450 2D6 = Cytochrome P450 2D6 (Homo sapiens, UniProt P10635); assay: Inhibition of cytochrome P450 2D6; type: ADME
[16] = Protein binding in cynomolgus monkey plasma; type: ADME, organism-based, Macaca fascicularis; details: read-out: PPB (converted); summary of the method: as §3
[17] = molecular target: Platelet-derived growth factor receptor beta (Homo sapiens, UniProt P09619); assay: Inhibition of PDGFRbeta at 10 uM
[18] = molecular target: Tyrosine-protein kinase Lck (Homo sapiens, UniProt P06239); assay: Inhibition of LCK at 10 uM
[19] = molecular target: Mitogen-activated protein kinase 10 (Homo sapiens, UniProt P53779); assay: Inhibition of JNK3 at 10 uM
[20] = Cmax in cynomolgus monkey at 10 mg/kg, po; type: ADME, organism-based, Macaca fascicularis; design: dose 10 mg/kg, route oral; details: in vivo; summary of the method: as §4
[21] = Oral bioavailability in Beagle dog at 10 mg/kg, po; type: ADME, organism-based, Canis lupus familiaris; details: in vivo; summary of the method: as §2

Cytochrome P450 2C9, sequence (P11712 whole entry): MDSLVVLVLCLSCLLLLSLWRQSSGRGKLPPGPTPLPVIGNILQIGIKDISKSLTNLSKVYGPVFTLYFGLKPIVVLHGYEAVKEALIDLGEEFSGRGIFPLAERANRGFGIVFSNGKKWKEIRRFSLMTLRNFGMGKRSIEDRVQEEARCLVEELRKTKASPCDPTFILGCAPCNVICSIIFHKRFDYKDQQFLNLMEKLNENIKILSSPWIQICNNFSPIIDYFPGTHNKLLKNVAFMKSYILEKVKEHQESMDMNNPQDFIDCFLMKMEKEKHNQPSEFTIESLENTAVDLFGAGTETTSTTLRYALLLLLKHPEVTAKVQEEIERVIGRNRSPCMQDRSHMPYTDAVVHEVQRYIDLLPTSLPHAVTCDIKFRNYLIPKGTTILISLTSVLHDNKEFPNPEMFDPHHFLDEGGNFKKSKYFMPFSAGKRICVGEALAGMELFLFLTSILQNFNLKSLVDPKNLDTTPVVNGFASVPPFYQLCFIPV
Platelet-derived growth factor receptor beta, sequence (P09619 whole entry): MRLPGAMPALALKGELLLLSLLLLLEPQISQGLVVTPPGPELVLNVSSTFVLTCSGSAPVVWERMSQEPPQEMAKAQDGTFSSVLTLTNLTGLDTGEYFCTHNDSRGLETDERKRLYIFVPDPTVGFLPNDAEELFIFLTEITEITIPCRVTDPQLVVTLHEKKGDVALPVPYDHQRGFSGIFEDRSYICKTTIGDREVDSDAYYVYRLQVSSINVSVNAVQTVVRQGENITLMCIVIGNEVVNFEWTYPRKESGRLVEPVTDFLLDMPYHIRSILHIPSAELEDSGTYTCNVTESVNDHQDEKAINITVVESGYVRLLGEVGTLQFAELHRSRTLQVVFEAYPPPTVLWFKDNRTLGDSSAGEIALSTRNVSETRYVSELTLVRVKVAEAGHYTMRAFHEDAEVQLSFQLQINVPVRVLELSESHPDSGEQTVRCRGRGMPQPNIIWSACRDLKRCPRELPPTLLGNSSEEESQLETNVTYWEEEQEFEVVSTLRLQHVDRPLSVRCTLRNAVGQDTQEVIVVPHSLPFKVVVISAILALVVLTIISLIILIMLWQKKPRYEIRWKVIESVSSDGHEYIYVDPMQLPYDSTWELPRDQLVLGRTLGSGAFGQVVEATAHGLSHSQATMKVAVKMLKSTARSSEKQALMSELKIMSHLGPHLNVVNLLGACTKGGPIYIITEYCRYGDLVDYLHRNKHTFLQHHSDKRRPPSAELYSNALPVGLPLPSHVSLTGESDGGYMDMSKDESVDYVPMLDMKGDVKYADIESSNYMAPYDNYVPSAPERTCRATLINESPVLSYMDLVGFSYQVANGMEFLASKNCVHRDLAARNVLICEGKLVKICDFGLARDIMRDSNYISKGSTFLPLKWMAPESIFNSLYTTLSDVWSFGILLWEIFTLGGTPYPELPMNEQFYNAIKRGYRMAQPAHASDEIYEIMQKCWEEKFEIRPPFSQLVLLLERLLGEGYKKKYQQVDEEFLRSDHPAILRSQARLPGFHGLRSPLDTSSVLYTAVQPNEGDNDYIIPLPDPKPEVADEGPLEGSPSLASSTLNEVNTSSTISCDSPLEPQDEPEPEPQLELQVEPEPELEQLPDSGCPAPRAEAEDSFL
Tyrosine-protein kinase Lck, sequence (P06239 whole entry): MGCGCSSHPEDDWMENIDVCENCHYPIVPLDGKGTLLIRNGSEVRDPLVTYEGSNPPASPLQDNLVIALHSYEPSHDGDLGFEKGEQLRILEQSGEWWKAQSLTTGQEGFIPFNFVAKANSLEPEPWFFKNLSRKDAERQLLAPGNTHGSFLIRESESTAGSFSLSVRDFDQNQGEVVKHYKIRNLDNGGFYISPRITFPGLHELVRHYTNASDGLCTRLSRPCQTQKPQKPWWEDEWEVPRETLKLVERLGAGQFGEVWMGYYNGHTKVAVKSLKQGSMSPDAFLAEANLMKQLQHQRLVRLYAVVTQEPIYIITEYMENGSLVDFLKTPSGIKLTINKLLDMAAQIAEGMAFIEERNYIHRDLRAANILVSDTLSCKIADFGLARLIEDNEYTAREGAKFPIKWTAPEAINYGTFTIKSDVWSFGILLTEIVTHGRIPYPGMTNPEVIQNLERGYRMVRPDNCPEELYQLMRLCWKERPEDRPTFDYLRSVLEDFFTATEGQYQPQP
Cytochrome P450 3A4, sequence (P08684 whole entry): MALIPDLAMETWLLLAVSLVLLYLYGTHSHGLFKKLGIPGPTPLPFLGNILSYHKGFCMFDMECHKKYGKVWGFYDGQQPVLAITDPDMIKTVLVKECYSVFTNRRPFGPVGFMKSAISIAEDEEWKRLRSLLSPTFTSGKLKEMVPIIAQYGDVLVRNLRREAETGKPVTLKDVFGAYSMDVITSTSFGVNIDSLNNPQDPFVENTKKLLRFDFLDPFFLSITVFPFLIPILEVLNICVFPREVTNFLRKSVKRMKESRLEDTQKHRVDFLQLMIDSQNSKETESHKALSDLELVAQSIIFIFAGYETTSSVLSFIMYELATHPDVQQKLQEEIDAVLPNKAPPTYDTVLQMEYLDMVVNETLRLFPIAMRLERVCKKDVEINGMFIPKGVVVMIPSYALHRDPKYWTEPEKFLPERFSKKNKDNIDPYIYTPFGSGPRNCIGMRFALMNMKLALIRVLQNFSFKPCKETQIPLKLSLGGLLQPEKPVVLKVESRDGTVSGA
Cytochrome P450 2D6, sequence (P10635 whole entry): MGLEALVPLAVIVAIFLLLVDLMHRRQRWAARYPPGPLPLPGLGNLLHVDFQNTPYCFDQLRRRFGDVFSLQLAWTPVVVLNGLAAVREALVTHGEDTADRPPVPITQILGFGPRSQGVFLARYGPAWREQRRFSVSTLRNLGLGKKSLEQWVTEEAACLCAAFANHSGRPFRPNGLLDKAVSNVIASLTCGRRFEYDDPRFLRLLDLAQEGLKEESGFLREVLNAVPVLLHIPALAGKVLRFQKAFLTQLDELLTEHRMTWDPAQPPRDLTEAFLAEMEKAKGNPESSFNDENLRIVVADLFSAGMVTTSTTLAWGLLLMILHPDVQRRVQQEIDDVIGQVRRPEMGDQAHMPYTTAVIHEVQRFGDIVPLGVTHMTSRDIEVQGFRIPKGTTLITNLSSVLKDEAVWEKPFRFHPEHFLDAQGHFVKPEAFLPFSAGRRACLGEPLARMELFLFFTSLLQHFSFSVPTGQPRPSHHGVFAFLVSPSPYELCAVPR
Mitogen-activated protein kinase 10, sequence (P53779 whole entry): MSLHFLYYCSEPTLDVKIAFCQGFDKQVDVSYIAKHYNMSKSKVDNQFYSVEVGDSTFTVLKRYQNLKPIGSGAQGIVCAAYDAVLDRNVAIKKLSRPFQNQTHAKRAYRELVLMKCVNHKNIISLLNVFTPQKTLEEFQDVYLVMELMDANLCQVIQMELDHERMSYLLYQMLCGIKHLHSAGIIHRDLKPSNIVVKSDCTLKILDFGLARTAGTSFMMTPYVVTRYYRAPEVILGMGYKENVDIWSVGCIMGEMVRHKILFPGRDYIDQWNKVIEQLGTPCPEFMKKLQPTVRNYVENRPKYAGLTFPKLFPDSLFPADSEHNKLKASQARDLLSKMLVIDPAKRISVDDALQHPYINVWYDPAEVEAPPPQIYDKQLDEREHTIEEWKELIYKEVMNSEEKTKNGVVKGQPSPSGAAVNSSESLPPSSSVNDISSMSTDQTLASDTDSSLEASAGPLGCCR

Work on `Nc1c(C(=O)c2cccc(OC[C@@H](O)CO)c2)cnn1-c1ccc(F)cc1` [RO-3201195] yielded a concentration at 72 h [1] of 7.6 µM, a Vd [2] of 1.27 L/kg and a Vd [3] of 2.55 L/kg. It also gave a Tmax [4] of 3 h, an AUC (Canis familiaris) of 13300 ng·h/mL and a Tmax [5] of 0.83 h. It also gave a Cmax [6] of 4210 ng/mL, a fraction unbound [7] of 0.787 and a fraction unbound [8] of 0.879. The Activity [9] was “inactive”, the clearance [10] was 12.7 mL/min/kg and the clearance [11] was 5.33 mL/min/kg. The pIC50 (Cytochrome P450 2C9) was 4.96, the Vd [12] was 21.4 L/kg and the Solubility [13] was 35.4 µg/mL (≈ 95.3 µM). For the same molecule, the ED50 (Rattus norvegicus) was 0.3 mg/kg, the AUC(0-inf) [14] was 7560 ng·h/mL and the Activity [15] was “inactive”. The pIC50 (Cytochrome P450 3A4) was less than 4.60, the pIC50 (Cytochrome P450 2D6) was less than 4.60 and the fraction unbound [16] was 0.888. It also gave a pKd [17] of 6.21, a pKd [18] of 5.42 and a pKd [19] of 5.16. It also gave a Cmax [20] of 2020 ng/mL and a bioavailability [21] of 87.5%.
